High-throughput results as filed in PubChem.
Diaphorase act: activates diaphorase or chemically reduces, flagging diaphorase assay artifacts; Diaphorase/resazurin coupled assay, resorufin fluorescence, 16 min; hits give high values; 1 = vehicle wells, 0 = NADH-free wells; AID 1229; activation factor at 20 µM; 0.005% of 190,000 active;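 active = diaphorase activity raised at least twofold by the compound at 20 µM; inactive = activation factor below 2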
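Assay system: bacterial diaphorase enzyme (C. kluyveri) / Input: enzyme 0.07 U/mL final / Medium: 50 mM HEPES pH 7.4 with 4.542 mM MgCl2, 0.005% Tween 20 / Doses: single compound dose of 20 µM, 1% DMSO final / Incubation: 16 min enzyme reaction, ambient temperature / Signal: fluorescence, excitation 544 nm and emission 590 nm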
ATG4B inh: inhibitors of human ATG4B cysteine protease | AID 504462 | ATG4B cleavage of LC3-PLA2, NBD-HPC fluorescence, 1 h | Q9Y4P1 | inhibition, % at 8.33 µM | 0.51% of 340,000 active; in the data active = inhibition above about 40%
Target sequence (Q9Y4P1 whole entry, looked up): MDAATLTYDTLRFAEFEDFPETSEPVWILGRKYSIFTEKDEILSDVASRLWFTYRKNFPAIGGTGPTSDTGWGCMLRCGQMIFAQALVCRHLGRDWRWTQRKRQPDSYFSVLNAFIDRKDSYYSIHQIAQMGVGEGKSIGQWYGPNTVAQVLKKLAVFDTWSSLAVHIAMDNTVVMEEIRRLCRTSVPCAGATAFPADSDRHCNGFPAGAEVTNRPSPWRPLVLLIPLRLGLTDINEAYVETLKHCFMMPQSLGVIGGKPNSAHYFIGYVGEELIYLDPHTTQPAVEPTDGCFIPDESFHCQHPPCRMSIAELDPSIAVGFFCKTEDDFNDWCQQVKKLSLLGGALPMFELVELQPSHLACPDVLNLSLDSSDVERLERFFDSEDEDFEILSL
HKDC1 inh: blocks human hexokinase HKDC1 activity; recombinant HKDC1, G6PDH/diaphorase resazurin coupled fluorescence; Q2TB90; 0.16% of 340,000 active; inhibition, % at 20 µM;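 active = inhibition above about 35% when tested at 20 µM, limit read from the data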;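 note: plate controls were DMSO wells with enzyme for no effect and DMSO wells lacking enzyme for full effect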
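Test system: HK5 enzyme. Quantity: 5 µg/mL HK5 final. Reagent: glucose and ATP substrates. Schedule: 90 min reaction incubation at room temperature, dark. Technique: resazurin-to-resorufin fluorescence via G6PDH and diaphorase coupling, 525/613 nm. Control set: DMSO wells with and without enzyme mix.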
Diaph inh CS: diaphorase inhibition or chemical oxidation counter-screen; diaphorase resazurin-to-resorufin fluorescence, NADH, 16 min; bacterial (C. kluyveri) enzyme, not human; inhibition, % at 20 µM; 0.69% of 190,000 active; AID 1217;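 active = primary screen inhibition at 20 µM above a set limit, cut at about 50% in these data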;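 note: plate controls were DMSO with full reaction for no effect and wells lacking NADH for full effect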
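Assay system – diaphorase enzyme from Clostridium kluyveri · Amount – diaphorase 0.14 U/mL (working solution) · Times – reaction incubation of 16 min at room temperature · Controls – No-NADH positive control and DMSO neutral control · Signal – resorufin fluorescence 544/590 nm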
CTSL1 counter: cathepsin L1 inhibition, PFM18AAP counter-screen; recombinant F. hepatica cathepsin L1, Z-Leu-Arg-MCA fluorescence; inhibition, % at 5.96 µM; 0.49% of 300,000 active; AID 1906;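 active = inhibition above the mean of all tested compounds plus 3 SD, set per screening campaign, cut at about 17% in these data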;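 note: 0% = plate median of test compound wells and 100% = 1 µM Z-Phe-Ala-diazomethylketone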
* hit, by the source's call. In the library only some 1.4% were active in any assay of this set; here they are far more common.

What do the screens show for `Cc1ccsc1C(=O)Nc1cccc(-n2cnnn2)c1`?
ATG4B inh: 0.2; HKDC1 inh: -6.1; CTSL1 counter: 19.1*

What do the screens show for `Cc1ccc(NC(=S)/N=C(\N)Nc2nc(C)c3cc(C)ccc3n2)c(C)c1`?
Diaphorase act: 0.9; ATG4B inh: -8.6; HKDC1 inh: 7.8; Diaph inh CS: 13.0; CTSL1 counter: 0.3

How did CCOC(=O)c1cc2c(=O)n3ccccc3nc2n(C(C)C)c1=NC(=O)c1ccncc1 do in these assays?
Diaphorase act: 0.3; ATG4B inh: -3.9; HKDC1 inh: 2.2; Diaph inh CS: 65.3*; CTSL1 counter: -0.8

What do the screens show for `CCOc1ccccc1NC(=O)c1ccc2c(c1)C(=O)N(CC1CCCO1)C2=O` (stereo not given)?
ATG4B inh: -3.5; HKDC1 inh: -6.7; CTSL1 counter: 17.5*

What do the screens show for `Cc1ccc(-n2c(=O)[nH]c3c(oc4ccccc43)c2=O)cc1`?
Diaphorase act: 0.8; ATG4B inh: -5.4; HKDC1 inh: 5.9; Diaph inh CS: 20.0; CTSL1 counter: -6.0

How did C=CCn1c(SCC(=O)c2ccc(OC)cc2)nnc1-c1cc2cccc(OC)c2o1 do in these assays?
Diaphorase act: 0.8; ATG4B inh: -3.3; HKDC1 inh: -4.7; Diaph inh CS: 17.4; CTSL1 counter: -1.3

What do the screens show for `CCc1nc(CN(C)C(=O)C2CCC(=O)N(CCc3cccc(F)c3)C2)no1` (stereo not given)?
ATG4B inh: 1.2; HKDC1 inh: 1.4; CTSL1 counter: -1.7

Results for Oc1ccc(/C=N/Nc2nccnc2Cl)c(O)c1 ?
Diaphorase act: 0.7; ATG4B inh: -9.8; HKDC1 inh: -4.8; Diaph inh CS: 30.0; CTSL1 counter: 0.6

How did COc1ccc(-c2nc3ccccc3nc2-c2ccc(OC)cc2)cc1 do in these assays?
ATG4B inh: 10.1; HKDC1 inh: 2.2; CTSL1 counter: 2.9

Results for COc1ccccc1NC1=C(N2CCCCC2)C(=O)c2ccccc2C1=O ?
Diaphorase act: 0.7; ATG4B inh: -2.4; HKDC1 inh: 11.7; Diaph inh CS: 29.8; CTSL1 counter: 61.9*

How did COc1ccc(NC(=O)N2CCN(C(=O)Nc3ccc(OC)cc3)CC2)cc1 do in these assays?
ATG4B inh: 9.6; HKDC1 inh: 3.9; CTSL1 counter: -5.9

What do the screens show for `CC(C)CC(NC(=O)C1CCC(C)CC1)C(=O)NCc1ccco1` (stereo not given)?
Diaphorase act: 1; ATG4B inh: -0.9; HKDC1 inh: 3.5; Diaph inh CS: 4.9; CTSL1 counter: 22.7*

How did O=C(Nc1ccccc1C(=O)NC1CC1)c1ccc([N+](=O)[O-])o1 do in these assays?
ATG4B inh: 1.7; HKDC1 inh: 7.2

How did Cc1ccc(C(=O)NC(=S)/C=C2\N(C)c3ccccc3C2(C)C)cc1 do in these assays?
Diaphorase act: 0.3; ATG4B inh: 15.7; HKDC1 inh: 3.9; Diaph inh CS: 67.1*; CTSL1 counter: 10.2

How did CCOC(=O)c1ccc(N=C2SC(C(=O)NC)CC(=O)N2Cc2ccc(F)cc2)cc1 (stereo not given) do in these assays?
Diaphorase act: 1; ATG4B inh: 1.4; HKDC1 inh: -6.7; Diaph inh CS: -0.6; CTSL1 counter: 1.4

What do the screens show for `O=C1c2ccccc2C(=O)N1CCC(c1ccc(F)cc1)c1ccco1` (stereo not given)?
Diaphorase act: 0.7; ATG4B inh: 11.6; HKDC1 inh: 1.9; Diaph inh CS: 25.9; CTSL1 counter: 18.0*

Results for O=C1c2ccccc2C(=O)c2c(/C=C/N3CCCCC3)ccnc21 ?
ATG4B inh: -4.9; HKDC1 inh: 19.8

What do the screens show for `Cc1ccc(NC(=O)Nc2cc(S(=O)(=O)N(C)C)ccc2C)cc1`?
Diaphorase act: 0.8; ATG4B inh: 0.5; HKDC1 inh: -7.6; Diaph inh CS: 22.1; CTSL1 counter: 17.8*

How did Cc1ccc(-c2csc3nc[nH]c(=S)c23)cc1 do in these assays?
Diaphorase act: 0.3; ATG4B inh: -7.0; HKDC1 inh: 1.6; Diaph inh CS: 69.9*; CTSL1 counter: 3.0

How did Cc1nc(N2CCN(C(=O)c3ccco3)CC2)c2c3c(sc2n1)CC(C)CC3 (stereo not given) do in these assays?
Diaphorase act: 0.6; ATG4B inh: -3.5; HKDC1 inh: -0.9; Diaph inh CS: 43.2; CTSL1 counter: 1.6

How did C=CCNc1nc(C(=O)OCC(=O)Nc2c(Cl)cccc2C(F)(F)F)cs1 do in these assays?
ATG4B inh: 0.5; HKDC1 inh: 1.9; CTSL1 counter: 0.2

How did CCN(CC(=O)NCc1ccc(F)cc1)C(=O)CCNS(=O)(=O)c1cccc(C)c1 do in these assays?
ATG4B inh: -2.7; HKDC1 inh: -1.1

Results for COC(=O)C1CN(S(=O)(=O)c2ccccc2)CCN1S(=O)(=O)c1ccccc1 (stereo not given) ?
Diaphorase act: 0.8; ATG4B inh: -8.5; HKDC1 inh: -1.8; Diaph inh CS: 16.8; CTSL1 counter: 58.4*

Results for CC(C)C[C@H](NC(=O)OC(C)(C)C)C(=O)N[C@@H](CO)[C@H](O)[C@@H]1C[C@@H]1C(=O)NC1CC1 ?
ATG4B inh: 2.4; HKDC1 inh: -2.3; CTSL1 counter: 19.7*

How did CC(C)(O)[C@@H]1CC[C@@](C)(C2CC[C@]3(C)C2[C@H](O)CC2[C@@]4(C)CC[C@H](O)C(C)(C)C4[C@@H](O[C@H]4O[C@@H](CO)[C@H](O)[C@@H](O)[C@@H]4O[C@@H]4O[C@H](CO)[C@@H](O)[C@H](O)[C@H]4O)C[C@]23C)O1 (stereo in doubt) do in these assays?
ATG4B inh: 3.9; HKDC1 inh: -2.6

Results for Cc1ccc(-c2nc(COC(=O)C3=NN(c4ccccc4)C(=O)CC3)cs2)cc1 ?
ATG4B inh: -4.5; HKDC1 inh: -3.8

What do the screens show for `O=C(CSc1nc2c(c(=O)n1-c1ccc(Br)cc1)SCC2)Nc1nccs1`?
Diaphorase act: 1; ATG4B inh: 57.2*; HKDC1 inh: -3.1; Diaph inh CS: -3.0; CTSL1 counter: 3.3

How did O=C(CSc1nc2ccccc2s1)Nc1cc(C(=O)O)cc(C(=O)O)c1 do in these assays?
Diaphorase act: 0.4; ATG4B inh: -1.4; HKDC1 inh: -3.1; Diaph inh CS: 61.7*; CTSL1 counter: -5.7

Results for NC(=O)CN1C(=O)C(O)(CC(=O)/C=C\C=C\c2ccccc2)c2ccccc21 (stereo not given) ?
Diaphorase act: 1; ATG4B inh: -2.3; HKDC1 inh: 9.0; Diaph inh CS: -3.0; CTSL1 counter: 2.9

How did Cc1c(C(=O)O)c(C(=O)O)nc2ccc(N3CCOCC3)cc12 do in these assays?
Diaphorase act: 0.5; Diaph inh CS: 54.8*; CTSL1 counter: -1.6

How did Nc1[nH]n2c(=O)cc(-c3ccccc3)nc2c1N=Nc1ccccc1 do in these assays?
Diaphorase act: 0.3; ATG4B inh: -1.1; HKDC1 inh: -15.4; Diaph inh CS: 67.3*; CTSL1 counter: 3.5

How did Cc1cccc(Nc2nnc(SCC(=O)Nc3cccnc3Cl)s2)c1 do in these assays?
Diaphorase act: 0.9; ATG4B inh: -8.2; HKDC1 inh: 4.8; Diaph inh CS: 7.0; CTSL1 counter: 27.0*

What do the screens show for `Cc1onc(-c2ccccc2)c1C(=O)N/N=C(\N)COc1ccc(Cl)cc1`?
Diaphorase act: 0.9; ATG4B inh: -3.5; HKDC1 inh: -23.2; Diaph inh CS: 13.5; CTSL1 counter: -3.8

Results for COc1ccc(CCNC(=O)CC2Nc3ccccc3NC2=O)cc1OC (stereo not given) ?
Diaphorase act: 0.5; ATG4B inh: 0.6; HKDC1 inh: 12.3; Diaph inh CS: 51.6*; CTSL1 counter: -0.3
